In BindingDB's records for doi:10.1021/jm060539t (Biogen Idec, 2006):

Columns and labels:
Adenosine receptor A3 = target: T1, Adenosine receptor A3 (Homo sapiens, UniProt P0DMS8); experiment: Displacement of [125I]ABA from human adenosine A3 receptor
T1 sequence (P0DMS8 whole entry): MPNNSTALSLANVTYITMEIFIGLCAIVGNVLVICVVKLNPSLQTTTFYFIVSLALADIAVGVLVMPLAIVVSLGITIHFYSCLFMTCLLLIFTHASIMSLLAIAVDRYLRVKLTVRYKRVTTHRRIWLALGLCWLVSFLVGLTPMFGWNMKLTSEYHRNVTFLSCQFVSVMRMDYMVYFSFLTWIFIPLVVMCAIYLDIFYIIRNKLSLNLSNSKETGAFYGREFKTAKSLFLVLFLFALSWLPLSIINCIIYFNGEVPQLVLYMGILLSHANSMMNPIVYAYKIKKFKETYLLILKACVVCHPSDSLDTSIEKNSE

Adenosine receptor A1 [1] = target: T2, Adenosine receptor A1 (Rattus norvegicus, UniProt P25099); experiment: Displacement of [3H]DPCPX from adenosine A1 receptor in rat cerebral cortex
T2 sequence (P25099 whole entry): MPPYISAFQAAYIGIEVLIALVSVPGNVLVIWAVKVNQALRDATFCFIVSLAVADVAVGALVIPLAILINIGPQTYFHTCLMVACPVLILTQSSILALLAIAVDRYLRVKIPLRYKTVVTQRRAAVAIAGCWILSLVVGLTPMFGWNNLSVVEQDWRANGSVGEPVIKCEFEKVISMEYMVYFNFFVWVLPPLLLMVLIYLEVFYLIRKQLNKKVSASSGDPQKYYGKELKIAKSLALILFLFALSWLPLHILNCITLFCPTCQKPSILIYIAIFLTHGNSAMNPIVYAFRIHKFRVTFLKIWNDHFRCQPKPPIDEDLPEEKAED
Summary of the method: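 Rat brain membranes (cerebral cortex for A1, striatum for A2A) homogenized in 10 mM EDTA/10 mM Na-HEPES pH 7.4 with protease inhibitors, washed, stored at -80 °C. 40-70 µg protein incubated in triplicate with radioligand plus seven competitor concentrations in HEPES/EDTA buffer with 2 units/mL adenosine deaminase, 2.5 h, 21 °C. A1: [3H]DPCPX 2 nM, nonspecific with 10 µM NECA; A2A: [3H]ZM241385 0.5-1.2 nM, nonspecific with 10 µM XAC. GF/C filtration; single-site fit, Cheng-Prusoff Ki.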

Adenosine receptor A1 [2] = target: T3, Adenosine receptor A1 (Homo sapiens, UniProt P30542); experiment: Displacement of [125I]ABA from human adenosine A1 receptor
T3 sequence (P30542 whole entry): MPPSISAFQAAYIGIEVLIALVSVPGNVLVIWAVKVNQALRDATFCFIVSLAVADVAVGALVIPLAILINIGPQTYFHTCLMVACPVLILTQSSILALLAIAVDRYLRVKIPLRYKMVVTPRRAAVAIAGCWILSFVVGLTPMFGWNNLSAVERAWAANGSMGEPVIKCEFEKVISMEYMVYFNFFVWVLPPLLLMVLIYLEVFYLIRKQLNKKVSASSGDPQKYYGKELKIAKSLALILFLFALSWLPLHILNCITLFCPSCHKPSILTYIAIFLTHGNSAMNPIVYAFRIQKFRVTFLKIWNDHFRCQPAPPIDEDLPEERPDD

| Ki (Adenosine receptor A3) [nM] | Ki (Adenosine receptor A1 [1]) [nM] | Ki (Adenosine receptor A1 [2]) [nM] | Structure (SMILES) |
| --- | --- | --- | --- |
| – | > 100 | – | CCCn1c2nc(C34CCC(O)(CC3)CC4)nc-2c2n(c1=O)C[C@H](CC)N2 [(S)-8-ethyl-2-(4-hydroxybicyclo[2.2.2]octan-1-yl)-4-propyl-7,8-dihydro-1H-imidazo[1,2-g]purin-5(4H)-one] |
| > 10000 | – | 35 | CCCn1c2nc(C34CCC(O)(CC3)CC4)nc-2c2n(c1=O)C[C@@H](C(C)C)N2 [(R)-2-(4-hydroxybicyclo[2.2.2]octan-1-yl)-8-isopropyl-4-propyl-7,8-dihydro-1H-imidazo[1,2-g]purin-5(4H)-one] |
| > 10000 | – | – | CCCn1c2nc(C34CCC(O)(CC3)CC4)nc-2c2n(c1=O)C[C@@H](CC)N2 [(R)-8-ethyl-2-(4-hydroxybicyclo[2.2.2]octan-1-yl)-4-propyl-7,8-dihydro-1H-imidazo[1,2-g]purin-5(4H)-one] |

The remaining lines, values behind:

| Structure (SMILES) | Ki (Adenosine receptor A3) [nM] | Ki (Adenosine receptor A1 [1]) [nM] | Ki (Adenosine receptor A1 [2]) [nM] |
| --- | --- | --- | --- |
| CCCn1c2nc(C34CCC(CCC(=O)O)(CC3)CC4)nc-2c2n(c1=O)C[C@@H](C(C)C)N2 [(R)-3-(4-(8-isopropyl-5-oxo-4-propyl-4,5,7,8-tetrahydro-1H-imidazo[1,2-g]purin-2-yl)bicyclo[2.2.2]octan-1-yl)propanoic acid] | > 10000 | – | – |
| CCCn1c2nc(C34CCC(O)(CC3)CC4)nc-2c2n(c1=O)CC[C@@H](CC)N2 [(R)-9-ethyl-2-(4-hydroxybicyclo[2.2.2]octan-1-yl)-4-propyl-8,9-dihydropyrimido[1,2-g]purin-5(1H,4H,7H)-one] | – | > 250 | – |
| CCCn1c2nc(C34CCC(O)(CC3)CC4)nc-2c2n(c1=O)CC[C@@H](C)N2 [(R)-2-(4-hydroxybicyclo[2.2.2]octan-1-yl)-9-methyl-4-propyl-8,9-dihydropyrimido[1,2-g]purin-5(1H,4H,7H)-one] | – | > 250 | – |
